According to ChEMBL document CHEMBL4392868, “Cytotoxic Tigliane Diterpenoids from Croton damayeshu” (J Nat Prod, 2019):
Where a name gives a salt, the structure may show the parent alone.

Columns and labels:
HL-60 [1] = experiment: Cytotoxicity against human HL60 cells assessed as inhibition of cell growth at 10 uM measured after 72 hrs by CCK8 assay relative to control; type: functional; conditions: HL-60, 72 h
A549 [2] = experiment: Cytotoxicity against human A549 cells measured after 72 hrs by CCK8 assay; type: functional, cell-based; conditions: A549, 72 h
Summary of the method: (§1)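 Human tumor cell lines A549 and HL-60 were assayed in vitro for cytotoxicity by the CCK-8 colorimetric method. Adriamycin served as the positive control, and IC50 values are reported in μM.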

A549 [3] = experiment: Cytotoxicity against human A549 cells assessed as inhibition of cell growth at 10 uM measured after 72 hrs by CCK8 assay relative to control; type: functional; conditions: A549, 72 h
HL-60 [4] = experiment: Cytotoxicity against human HL60 cells measured after 72 hrs by CCK8 assay; type: functional, cell-based; conditions: HL-60, 72 h; summary of the method: as §1

Structure (SMILES)	inhibition at 10 µM (HL-60 [1]) [%]	IC50 (A549 [2]) [nM]	inhibition at 10 µM (A549 [3]) [%]	IC50 (HL-60 [4]) [nM]
CC[C@H](C)C(=O)O[C@@H]1[C@@H](C)[C@]2(O)[C@@H]3C=C(C)C(=O)[C@@H]3CC(CO)=C[C@H]2[C@@H]2C(C)(C)[C@]12OC(=O)C(C)C	< 50	3700		
CC1=C[C@@H]2[C@@H](CC(C=O)=C[C@H]3[C@@H]4C(C)(C)[C@]4(OC(=O)C(C)C)[C@H](O)[C@@H](C)[C@]23O)C1=O	< 50		< 50	
CC1=C[C@@H]2[C@@H](CC(CO)=C[C@H]3[C@@H]4C(C)(C)[C@]4(OC(=O)[C@@H](C)[C@@H](C)O)[C@H](O)[C@@H](C)[C@]23O)C1=O	< 50		< 50	
C/C=C(\C)C(=O)O[C@@H]1[C@@H](C)[C@]2(O)[C@@H]3C=C(C)C(=O)[C@@H]3CC(C=O)=C[C@H]2[C@@H]2C(C)(C)[C@]12OC(=O)[C@@H](C)CC		1300		2400
CC[C@H](C)C(=O)O[C@@]12[C@H](O)[C@@H](C)[C@]3(O)[C@@H]4C=C(C)C(=O)[C@@H]4CC(CO)=C[C@H]3[C@@H]1C2(C)C	< 50		< 50	
CC1=C[C@@H]2[C@@H](CC(CO)=C[C@H]3[C@@H]4C(C)(C)[C@]4(OC(=O)C(C)C)[C@H](O)[C@@H](C)[C@]23O)C1=O	< 50		< 50	
C/C=C(\C)C(=O)O[C@@H]1[C@@H](C)[C@]2(O)[C@@H]3C=C(C)C(=O)[C@@H]3CC(CO)=C[C@H]2[C@@H]2C(C)(C)[C@]12OC(=O)[C@@H](C)[C@@H](C)O	< 50		< 50	
CC[C@H](C)C(=O)O[C@@H]1[C@@H](C)[C@]2(O)[C@@H]3C=C(C)C(=O)[C@@H]3CC(CO)=C[C@H]2[C@@H]2C(C)(C)[C@]12OC(=O)[C@@H](C)CC		4600		18900
C/C=C(\C)C(=O)O[C@@H]1[C@@H](C)[C@]2(O)[C@@H]3C=C(C)C(=O)[C@@H]3CC(CO)=C[C@H]2[C@@H]2C(C)(C)[C@]12OC(=O)C(C)C		1900		1800
CC[C@H](C)C(=O)O[C@@]12[C@H](OC(=O)c3ccccc3)[C@@H](C)[C@]3(O)[C@@H]4C=C(C)C(=O)[C@@H]4CC(CO)=C[C@H]3[C@@H]1C2(C)C		4100		22700
COc1cccc2c1C(=O)c1c(O)c3c(c(O)c1C2=O)C[C@@](O)(C(=O)CO)C[C@@H]3O[C@H]1C[C@H](N)[C@H](O)[C@H](C)O1 [DOXORUBICIN HYDROCHLORIDE]		400		80
CC[C@H](C)C(=O)O[C@@]12[C@H](O)[C@@H](C)[C@]3(O)[C@@H]4C=C(C)C(=O)[C@@H]4CC(C=O)=C[C@H]3[C@@H]1C2(C)C	< 50	900		
C/C=C(\C)C(=O)O[C@@H]1[C@@H](C)[C@]2(O)[C@@H]3C=C(C)C(=O)[C@@H]3CC(CO)=C[C@H]2[C@@H]2C(C)(C)[C@]12OC(C)=O	< 50		< 50	
C/C=C(\C)C(=O)O[C@@H]1[C@@H](C)[C@]2(O)[C@@H]3C=C(C)C(=O)[C@@H]3CC(CO)=C[C@H]2[C@@H]2C(C)(C)[C@]12OC(=O)[C@@H](C)CC	< 50	18300		
